Sampled rows, rich in hits. Any-hit rate of the full collection: about 2.6%.
NSD2 inh: NSD2 (human) methyltransferase inhibition. O96028. AID 743445. inhibition, % at 12.5 µM. NSD2 peptide methylation, AlphaScreen, 120 min. 0.54% of 310,000 active; in the data active = inhibition above about 50%
SIRT5 block: inhibitors of human sirtuin-5 desuccinylase. inhibition, % at 15 µM. Purified SirT5, succinyl-peptide AMC, trypsin-coupled fluorescence. Q9NXA8. AID 652115. 1.1% of 330,000 active; in the data active = inhibition above about 15%
CASP6 VEID inh: caspase-6 (human) enzyme inhibition; P55212; purified caspase-6, Z-VEID-R110 cleavage fluorescence; inhibition, % at 12.5 µM; 0.53% of 350,000 active; AID 686996;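 active = mean inhibition across replicates at least about 35%, with every replicate also reaching that limit, limit read from the data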;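 also: 0% = median of neutral control wells and 100% = no fluorescence left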
Target sequence (P55212 24-179 limits assumed): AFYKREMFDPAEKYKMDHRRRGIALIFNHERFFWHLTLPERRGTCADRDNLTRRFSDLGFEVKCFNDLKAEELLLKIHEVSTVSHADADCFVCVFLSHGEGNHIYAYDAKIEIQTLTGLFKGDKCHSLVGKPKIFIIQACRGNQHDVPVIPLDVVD
Target sequence (P55212 194-293 limits assumed): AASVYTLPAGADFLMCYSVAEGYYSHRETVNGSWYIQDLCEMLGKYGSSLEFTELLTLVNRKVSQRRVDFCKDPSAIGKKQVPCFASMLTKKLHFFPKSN
UCH37 DUB inh: human UCH37 deubiquitinating enzyme inhibition; Q9Y5K5; purified proteasome/UCH37, Ub-AMC cleavage fluorescence; inhibition, % (concentration not given with the values); 0.33% of 330,000 active;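 active = mean inhibition over replicate wells above about 20%, limit read from the data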;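 also: 0% = compound-free wells with enzyme and 100% = wells lacking proteasome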
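System: Proteasome-associated human UCH37 deubiquitinase; Input: 0.15 nM proteasome in added enzyme buffer; Also added: Ub-AMC substrate from 1 µM stock; Incubation: 30 min compound-proteasome preincubation then 25 min substrate reaction, room temperature; Detection: fluorescence, ex 355 nm, em 460 nm; Read-out: % inhibition of Ub-AMC cleavage fluorescence; Benchmarks: no-proteasome and no-compound wells.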
FGF22 binding: shifts melting point of recombinant human FGF22; 1.5% of 340,000 active; recombinant FGF22 thermal shift, SYPRO orange fluorescence; percent of sucrose octasulfate shift, DMSO zero; activity (Tm shift, normalised), % at 9.99 µM; Q9HCT0;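 active = mean Tm shift, scaled 0 neutral to 100 positive control, at about 1.3% or above, every replicate too, limit read from the data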
Target sequence (Q9HCT0 whole entry, looked up): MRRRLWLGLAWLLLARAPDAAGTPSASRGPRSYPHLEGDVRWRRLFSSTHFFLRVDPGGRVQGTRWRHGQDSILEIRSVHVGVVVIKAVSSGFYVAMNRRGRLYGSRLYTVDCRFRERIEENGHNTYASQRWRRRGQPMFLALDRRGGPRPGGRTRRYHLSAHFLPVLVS
The depositor's hits bear a star; . = not tested or not shown.

SMILES | NSD2 inh | SIRT5 block | CASP6 VEID inh | UCH37 DUB inh | FGF22 binding
O=C(C[C@H]1C[C@H](C(=O)N2CCCCC2)[C@@]2(CCc3ccccc3)c3[nH]c4ccc(Cl)cc4c3CCN2C1=O)NCc1cccc(C(F)(F)F)c1 | . | . | 0.3 | -1.4 | 33.9*
C[C@@H]1CN([C@H](C)CO)C(=O)c2cccc(NS(=O)(=O)c3ccccc3)c2O[C@@H]1CN(C)S(=O)(=O)c1ccc(Cl)cc1 | . | . | . | . | 0.0
C/C=C/c1ccc([C@@H]2[C@H](CO)N[C@H]2CN(CC)C(=O)CN2CCOCC2)cc1 | . | -3.0 | . | . | 0.4
CCOC(=O)c1ccc(NC(=O)c2c(NC(=O)CCC(=O)O)sc3c2CCCCC3)cc1 | 2.9 | 0.8 | 17.3 | 1.5 | 43.7*
O=C1N/C(=N\N=Cc2ccc3ncccc3c2)SC1Cc1ccc(SC(F)F)cc1 (stereo not drawn) | . | . | . | 6.4 | .
COc1ccc(S(=O)(=O)Nc2ccc3c(c2)C(=O)N([C@@H](C)CO)C[C@@H](C)[C@H](CN(C)S(=O)(=O)c2ccc(Cl)cc2)OCCCC[C@H](C)O3)cc1 | . | 0.9 | 0.7 | . | -0.1
CC1COCC(C)N1C1=C(Cl)C(=O)c2ccccc2C1=O (stereo not drawn) | 107.1* | 0.2 | 33.1 | . | 0.4
COc1ccc(CN(C)C[C@@H]2Oc3ccc(NC(=O)NC4CCCCC4)cc3CC(=O)N([C@H](C)CO)C[C@@H]2C)cc1 | . | 15.2* | -2.3 | . | 0.5
O=C(NN=Cc1cccc([N+](=O)[O-])c1O)C(O)(c1ccccc1)c1ccccc1 | . | . | . | 5.7 | .
O=C(NCCc1ccc(O)cc1)c1ccc(Cl)cc1 | -2.3 | . | . | 31.4* | .
CCCC(=O)Nc1ccc2c(c1)OC[C@@H](C)N(CC1CCCC1)C[C@H](C)[C@H](OC)CN(C)C2=O | . | 3.2 | 0.7 | . | -0.5
C[C@H](CO)N1C[C@H](C)[C@H](CN(C)Cc2cccc(C(F)(F)F)c2)Oc2ncc(-c3ccc(F)cc3)cc2C1=O | . | 18.0* | 1.4 | . | 0.5
COC(=O)CSc1nc(C)c(C)c(C)c1C(N)=O | -3.5 | -6.3 | -2.4 | 0.9 | 43.2*
O=C(c1cnccn1)N1CC2(C1)[C@H](c1ccccc1)[C@@H](CO)N2C(=O)c1ccccc1 | . | 1.5 | -0.9 | . | 0.0
O=C(COC(=O)c1ccccn1)Nc1ncc(C(F)(F)F)cc1Cl | -2.2 | . | . | 1.9 | .
CSc1nc(S(=O)(=O)c2ccccc2)c(Cl)s1 | -1.9 | -3.4 | 3.4 | 1.6 | 43.0*
Cc1ccc2nc(Cl)c(C#N)cc2c1 | -1.5 | -5.3 | -1.1 | 4.6 | 43.4*
CC12CCC(C(=O)NCCc3ccccc3)(OC1=O)C2(C)C (stereo not drawn) | -2.6 | 15.1* | -0.9 | 3.4 | 0.1
C[C@H](CO)N1C[C@H](C)[C@H](CN(C)C(=O)Nc2ccccc2)Oc2c(NS(=O)(=O)c3ccc(Cl)cc3)cccc2C1=O | . | 1.2 | -0.2 | . | 0.0
CC(C)NC(=O)N(C)C[C@H]1Oc2ncc(C#Cc3ccccc3F)cc2C(=O)N([C@@H](C)CO)C[C@H]1C | . | 7.7 | -1.1 | . | -0.4
Cc1noc(C)c1NC(=O)Nc1ccc2c(c1)C(=O)N([C@@H](C)CO)C[C@H](C)[C@@H](CN(C)Cc1ccc(Cl)c(Cl)c1)OCCCC[C@H](C)O2 | . | 15.4* | -2.6 | . | -0.3
CC(C(=O)NCc1cccs1)N1C(=O)c2ccccc2C1=O (stereo not drawn) | 0.6 | 18.8* | -2.9 | 7.0 | .
COc1cc2nc(Nc3ccc(C)c(Cl)c3)nc(N)c2cc1OC | -0.7 | 0.7 | 24.4 | -28.6 | 0.2
C/C(N)=C(/C#N)C(=O)CSc1cc(C)c2ccccc2n1 | -9.2 | 4.0 | -0.4 | 1.2 | 43.3*

High-throughput results deposited in PubChem by several laboratories.
